Reference: ChEMBL document CHEMBL1770090, “Synthesis, antimicrobial, antioxidant, anti-hemolytic and cytotoxic evaluation of new imidazole-based heterocycles” (Eur J Med Chem, 2011)
Converted amounts (≈) assume the structure as drawn.

Tests used:
Bacillus subtilis [1] = assay: Antimicrobial activity against Bacillus subtilis ATCC 6633 after 24 hrs by agar well diffusion method; format: functional
Summary of the method: (§1)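 Agar well diffusion. Inocula of 100 µL: bacteria 1 × 10^8 CFU/mL on nutrient agar, yeast 1 × 10^6 CFU/mL on Sabouraud dextrose agar, fungi 1 × 10^4 spore/mL on potato dextrose agar. 10 mm wells received 100 µL of compound at 100 mg/mL in DMSO. Bacteria incubated 24 h at 37 °C, fungi 48 h at 28 °C. Controls were DMSO, ciprofloxacin 50 µg/mL and ketoconazole 50 µg/mL. Inhibition zone diameter in mm, scored N.A. to ++++, average of triplicates.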

Priestia megaterium = assay: Antimicrobial activity against Bacillus megaterium ATCC 9885 after 24 hrs by agar well diffusion method; format: functional; summary of the method: as §1
Staphylococcus aureus [2] = assay: Antimicrobial activity against Staphylococcus aureus ATCC 29213 after 24 hrs by agar well diffusion method; format: functional; summary of the method: as §1
Klebsiella pneumoniae = assay: Antimicrobial activity against Klebsiella pneumoniae ATCC 13883 after 24 hrs by agar well diffusion method; format: functional; summary of the method: as §1
Pseudomonas aeruginosa = assay: Antimicrobial activity against Pseudomonas aeruginosa ATCC 27953 after 24 hrs by agar well diffusion method; format: functional; summary of the method: as §1
Escherichia coli = assay: Antimicrobial activity against Escherichia coli ATCC 25922 after 24 hrs by agar well diffusion method; format: functional; summary of the method: as §1
Candida albicans = assay: Antimicrobial activity against Candida albicans NRRL Y-477 after 48 hrs by agar well diffusion method; format: functional; summary of the method: as §1
Aspergillus niger = assay: Antimicrobial activity against Aspergillus niger after 48 hrs by agar well diffusion method; format: functional; summary of the method: as §1
[3] = Antioxidant activity assessed as ABTS radical scavenging activity at 2 mM; format: functional
Summary of the method: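 ABTS (60 µM, 2 mL) was oxidized with MnO2 (25 mg/mL, 3 mL) in 0.1 M phosphate buffer pH 7, then centrifuged and filtered, with A734 adjusted to about 0.5. 50 µL of 2 mM compound in MeOH/phosphate buffer (1:1) was added. Colour loss expressed as % inhibition. L-ascorbic acid was the standard; blank and negative controls used MeOH/buffer.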

[4] = Antioxidant activity in rat erythrocytes assessed as inhibition of peroxyl radicals-induced hemolysis at 2 mM after 2 hrs; format: functional; settings: Erythrocyte, read-out: INH
Summary of the method: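 Rat blood from cardiac puncture, heparinized. Erythrocytes were washed three times in 0.15 M NaCl. A 10% suspension in PBS pH 7.4 was mixed with an equal volume of 200 mM AAPH in PBS containing sample, then shaken at 37 °C for 2 h. Mixture diluted with 8 volumes of PBS and centrifuged; supernatant A540 compared with a water-lysed sample for complete hemolysis. L-ascorbic acid was the positive control. Mean ± SD.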

[5] = Cytotoxicity against mouse EAC cells assessed as cell viability using trypan blue staining after 2 hrs by hemocytometer analysis; format: functional, cell-based; settings: Ehrlich
Bacillus subtilis [6] = assay: Antimicrobial activity against Bacillus subtilis ATCC 6633 after 24 hrs by two fold serial dilution technique; format: functional; settings: ATCC 6633, 24 h
Summary of the method: (§2)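 Tested only compounds giving inhibition zones ≥ 16 mm, by two-fold serial dilution in nutrient broth. Final concentrations were […], 175, 87.5, 43.8 and 21.9 µg/mL. Each 5 mL tube received 0.1 mL inoculum of about 1 × 10^8 CFU/mL and was incubated 24 h at 37 °C. MIC was the lowest concentration with no growth.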

Staphylococcus aureus [7] = assay: Antimicrobial activity against Staphylococcus aureus ATCC 29213 after 24 hrs by two fold serial dilution technique; format: functional; settings: ATCC 29213, 24 h; summary of the method: as §2

| SMILES | diameter of the inhibition zone (DIZ) (Bacillus subtilis [1]) | diameter of the inhibition zone (DIZ) (Priestia megaterium) | diameter of the inhibition zone (DIZ) (Staphylococcus aureus [2]) | diameter of the inhibition zone (DIZ) (Klebsiella pneumoniae) | diameter of the inhibition zone (DIZ) (Pseudomonas aeruginosa) | diameter of the inhibition zone (DIZ) (Escherichia coli) | diameter of the inhibition zone (DIZ) (Candida albicans) | diameter of the inhibition zone (DIZ) (Aspergillus niger) | inhibition [3] [%] | percent hemolysis at 2000 µM [4] [%] | IC50 [5] [µg/mL] | MIC (Bacillus subtilis [6]) [µg/mL] | MIC (Staphylococcus aureus [7]) [µg/mL] |
| --- | --- | --- | --- | --- | --- | --- | --- | --- | --- | --- | --- | --- | --- |
| C/C(=N\N=C1\N=C(c2cc3ccccc3o2)CS1)c1nc(-c2ccccc2)[nH]c1C | <=4 mm | <=4 mm | <=4 mm | <=4 mm | <=4 mm | <=4 mm | <=4 mm | <=4 mm | 39.9 | 1.9 | 21.5 (≈ 52 µM) | – | – |
| CC(=O)N1CCN(c2ccc(OCC3COC(Cn4ccnc4)(c4ccc(Cl)cc4Cl)O3)cc2)CC1 (stereo not drawn) [KETOCONAZOLE] | <=4 mm | <=4 mm | <=4 mm | <=4 mm | <=4 mm | <=4 mm | >=21 mm | >=21 mm | – | – | – | – | – |
| C/C(=N\N=C1\NC(=O)/C(=C/c2cn(-c3ccccc3)nc2-c2cc3ccccc3o2)S1)c1nc(-c2ccccc2)[nH]c1C | <=4 mm | <=4 mm | <=4 mm | <=4 mm | <=4 mm | <=4 mm | <=4 mm | <=4 mm | 35.9 | 1.5 | 125 (≈ 215 µM) | – | – |
| CC1=NC(=N/N=C(\C)c2nc(-c3ccccc3)[nH]c2C)/S/C1=N\Nc1ccccc1 | <=4 mm | <=4 mm | <=4 mm | <=4 mm | <=4 mm | <=4 mm | <=4 mm | <=4 mm | 44.4 | 6.4 | 20.2 (≈ 48.7 µM) | – | – |
| C/C(=N\N=C1\N=C(c2ccccc2)CS1)c1nc(-c2ccccc2)[nH]c1C | 16 mm | <=4 mm | 16 mm | 10 mm | 10 mm | 10 mm | <=4 mm | <=4 mm | 79.3 | 2.75 | 19.5 (≈ 52.2 µM) | 43.8 (≈ 117 µM) | 29.1 (≈ 77.9 µM) |
| C/C(=N\N=C1\N=C(c2cc3ccccc3oc2=O)CS1)c1nc(-c2ccccc2)[nH]c1C | <=4 mm | <=4 mm | <=4 mm | <=4 mm | <=4 mm | <=4 mm | <=4 mm | <=4 mm | 61.6 | 2.5 | 125 (≈ 283 µM) | – | – |
| O=C1O[C@H]([C@@H](O)CO)C(O)=C1O [ASCORBIC ACID] | – | – | – | – | – | – | – | – | 88.6 | 0.85 | – | – | – |
| C/C(=N/NC(=O)c1cc2ccc(O)cc2oc1=N)c1nc(-c2ccccc2)[nH]c1C | <=4 mm | <=4 mm | <=4 mm | <=4 mm | <=4 mm | <=4 mm | <=4 mm | <=4 mm | 4.56 | 5.55 | 150 (≈ 375 µM) | – | – |
| C/C(=N\NC(=O)CC#N)c1nc(-c2ccccc2)[nH]c1C | <=4 mm | <=4 mm | <=4 mm | <=4 mm | <=4 mm | <=4 mm | <=4 mm | <=4 mm | 48.2 | 3.65 | 125 (≈ 445 µM) | – | – |
| C/C(=N\NC(=O)/C(C#N)=C\c1cn(-c2ccccc2)nc1-c1cccs1)c1nc(-c2ccccc2)[nH]c1C | <=4 mm | <=4 mm | <=4 mm | <=4 mm | <=4 mm | <=4 mm | <=4 mm | <=4 mm | 34.6 | 5.55 | 125 (≈ 242 µM) | – | – |
| C/C(=N\NC(N)=S)c1nc(-c2ccccc2)[nH]c1C | 16 mm | 10 mm | 5 mm | 10 mm | <=4 mm | <=4 mm | <=4 mm | <=4 mm | 60.2 | 2.45 | 4.18 (≈ 15.3 µM) | 87.5 (≈ 320 µM) | – |
| C/C(=N\NC(=O)/C(C#N)=C\c1cn(-c2ccccc2)nc1-c1cc2ccccc2o1)c1nc(-c2ccccc2)[nH]c1C | <=4 mm | <=4 mm | <=4 mm | <=4 mm | <=4 mm | <=4 mm | <=4 mm | <=4 mm | 34.6 | 5.55 | 125 (≈ 227 µM) | – | – |
| O=c1[nH]cc(F)c(=O)[nH]1 [FLUOROURACIL] | – | – | – | – | – | – | – | – | – | – | 1.5 (≈ 11.5 µM) | – | – |
| C/C(=N\N=C1\N=C2N=c3ccccc3=NC2S1)c1nc(-c2ccccc2)[nH]c1C (stereo not drawn) | <=4 mm | <=4 mm | <=4 mm | <=4 mm | <=4 mm | <=4 mm | <=4 mm | <=4 mm | 37.4 | 1.1 | 4.25 (≈ 10.6 µM) | – | – |
| C/C(=N\N=C1\NC(=O)/C(=C/c2cn(-c3ccccc3)nc2-c2cccs2)S1)c1nc(-c2ccccc2)[nH]c1C | <=4 mm | <=4 mm | <=4 mm | <=4 mm | <=4 mm | <=4 mm | <=4 mm | <=4 mm | 76.2 | 3.45 | 8.25 (≈ 15 µM) | – | – |
| C/C(=N\N=C1\NC(=O)/C(=C/c2ccc(F)cc2)S1)c1nc(-c2ccccc2)[nH]c1C | <=4 mm | <=4 mm | <=4 mm | <=4 mm | <=4 mm | <=4 mm | <=4 mm | <=4 mm | 79.2 | 1.4 | 14.5 (≈ 34.6 µM) | – | – |
| CC1=NC(=N/N=C(\C)c2nc(-c3ccccc3)[nH]c2C)/S/C1=N\Nc1ccc(Cl)cc1 | <=4 mm | <=4 mm | <=4 mm | <=4 mm | <=4 mm | <=4 mm | <=4 mm | <=4 mm | 40.7 | 1.7 | 20.2 (≈ 45 µM) | – | – |
